Data reported in ChEMBL document CHEMBL3085638, “Synthesis of novel ciprofloxacin analogues and evaluation of their anti-proliferative effect on human cancer cell lines” (2013).
Active and inactive are the calls of the source. The calls are words filed in the database; no cut-off is given here.

Key:
CCRF-CEM [1] = assay: Antiproliferative activity against human CCRF-CEM cells assessed as cell viability at 50 uM after 72 hrs by CellTiter assay relative to DMSO control; assay type: functional; conditions: read-out: Activity
Procedure, shortened: (§1)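 ATCC-derived cells kept in EMEM with 10% FBS and 1% penicillin/streptomycin at 37 °C under 5% CO2. At 75–80% confluency, 5000 cells/well were seeded, then after 72 h exposed to 50 µM compound in triplicate for 72 h. CellTiter 96 AQueous One reagent was added for 1 h at 37 °C and formazan A490 read, with cell-free medium plus reagent as blank. Results are % of untreated control.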

HCT-116 [2] = assay: Antiproliferative activity against human HCT116 cells assessed as cell viability at 50 uM after 72 hrs by CellTiter assay relative to DMSO control; assay type: functional; conditions: HCT-116, 72 h, read-out: Activity; procedure, shortened: as §1
MDA-MB-468 [3] = assay: Antiproliferative activity against human MDA-MB-468 cells assessed as cell viability at 50 uM after 72 hrs by CellTiter assay relative to DMSO control; assay type: functional; conditions: MDA-MB-468, 72 h, read-out: Activity; procedure, shortened: as §1
CCRF-CEM [4] = assay: Antiproliferative activity against human CCRF-CEM cells assessed as cell viability at 50 uM by CellTiter assay relative to DMSO control; assay type: functional, cell-based
CCRF-CEM [5] = assay: Antiproliferative activity against human CCRF-CEM cells assessed as cell viability at 50 uM after 24 hrs by CellTiter assay relative to DMSO control; assay type: functional; conditions: read-out: Activity
CCRF-CEM [6] = assay: Antiproliferative activity against human CCRF-CEM cells assessed as cell viability at 50 uM after 48 hrs by CellTiter assay relative to DMSO control; assay type: functional; conditions: read-out: Activity
CCRF-CEM [7] = assay: Antiproliferative activity against human CCRF-CEM cells assessed as cell viability at 50 uM after 96 hrs by CellTiter assay relative to DMSO control; assay type: functional; conditions: read-out: Activity
CCRF-CEM [8] = assay: Antiproliferative activity against human CCRF-CEM cells assessed as cell viability at 10 uM after 72 hrs by CellTiter assay; assay type: functional, cell-based
Procedure, shortened: (§2)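 Doxorubicin was the positive control at 10 µM. ATCC cells were grown in EMEM with 10% FBS and 1% penicillin/streptomycin at 37 °C under 5% CO2, seeded at 5000 cells/well, and treated 72 h after seeding for a 72 h exposure. Viability was read by CellTiter 96 AQueous One reagent (1 h, 37 °C) as A490, minus a cell-free blank, and expressed as % of untreated control.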

HCT-116 [9] = assay: Antiproliferative activity against human HCT116 cells assessed as cell viability at 10 uM after 72 hrs by CellTiter assay; assay type: functional, cell-based; procedure, shortened: as §2
MDA-MB-468 [10] = assay: Antiproliferative activity against human MDA-MB-468 cells assessed as cell viability at 10 uM after 72 hrs by CellTiter assay; assay type: functional, cell-based; procedure, shortened: as §2

Compound: O=C(O)c1cn(C2CC2)c2cc(N3CCN(C(=O)CN4CCN(c5ccc(F)c(F)c5)CC4)CC3)c(F)cc2c1=O
- viability at 50 µM (CCRF-CEM [1]): 35%
- viability at 50 µM (HCT-116 [2]): 35%
- viability at 50 µM (MDA-MB-468 [3]): 35%

Compound: O=C(O)c1cn(C2CC2)c2cc(N3CCN(C(=O)CN4CCN(C(c5ccc(F)cc5)c5ccc(F)cc5)CC4)CC3)c(F)cc2c1=O
- Activity (CCRF-CEM [4]; TDE = time-dependent effect): tde
- viability at 50 µM (CCRF-CEM [5]): 19%
- viability at 50 µM (CCRF-CEM [1]): 38%
- viability at 50 µM (CCRF-CEM [6]): 27%
- viability at 50 µM (HCT-116 [2]): 35%
- viability at 50 µM (MDA-MB-468 [3]): 35%
- viability at 50 µM (CCRF-CEM [7]): 43%

Compound: O=C(O)c1cn(C2CC2)c2cc(N3CCN(C(=O)CN4CCN(C(c5ccccc5)c5ccccc5)CC4)CC3)c(F)cc2c1=O
- viability at 50 µM (MDA-MB-468 [3]): ≤ 35%

Compound: O=C(O)c1cn(C2CC2)c2cc(N3CCNCC3)c(F)cc2c1=O
- Activity (CCRF-CEM [4]): Active

Compound: COc1cccc2c1C(=O)c1c(O)c3c(c(O)c1C2=O)C[C@@](O)(C(=O)CO)C[C@@H]3O[C@H]1C[C@H](N)[C@H](O)[C@H](C)O1
- Activity (CCRF-CEM [8]): Active
- Activity (HCT-116 [9]): Active
- Activity (MDA-MB-468 [10]): Active
